Bioassay records as filed in PubChem.
ANO1 activ: activates or potentiates the mouse TMEM16A chloride channel; HEK293 TMEM16A/YFP-H148Q/I152L, iodide quench fluorescence; stronger effect = lower value; AID 623877; 340,000 compounds, 0.3% hits; B-score at 10 µM; Q8BHY3;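 active means fluorescence-ratio B-score plate-corrected deviation score at least 3 library SD below zero, with starting fluorescence score within 5 deviations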;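 further: channel opened by trigger with iodide after compound preincubation; score built on the fluorescence ratio of max minus min over baseline; more negative score means more quench and so TMEM16A activation or potentiation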
Kir21 inh: blocks the mouse Kir2.1 inward-rectifier potassium channel | HEK293-Kir2.1, FluxOR thallium flux fluorescence; stronger effect = lower value | B-score at 10 µM | 310,000 compounds, 0.85% hits | AID 1672;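 active means fluorescence ratio B-score at or below minus 3 SD of library scores, with starting-brightness B-score within 2 SD, cut at about -4.2 in these data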;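 further: channel flux triggered by added potassium and thallium sulfate stimulus; B-score of peak minus minimum fluorescence over baseline after thallium stimulus; more negative B-score means stronger Kir2.1 block with less thallium influx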
Target sequence (P35561 whole entry, looked up): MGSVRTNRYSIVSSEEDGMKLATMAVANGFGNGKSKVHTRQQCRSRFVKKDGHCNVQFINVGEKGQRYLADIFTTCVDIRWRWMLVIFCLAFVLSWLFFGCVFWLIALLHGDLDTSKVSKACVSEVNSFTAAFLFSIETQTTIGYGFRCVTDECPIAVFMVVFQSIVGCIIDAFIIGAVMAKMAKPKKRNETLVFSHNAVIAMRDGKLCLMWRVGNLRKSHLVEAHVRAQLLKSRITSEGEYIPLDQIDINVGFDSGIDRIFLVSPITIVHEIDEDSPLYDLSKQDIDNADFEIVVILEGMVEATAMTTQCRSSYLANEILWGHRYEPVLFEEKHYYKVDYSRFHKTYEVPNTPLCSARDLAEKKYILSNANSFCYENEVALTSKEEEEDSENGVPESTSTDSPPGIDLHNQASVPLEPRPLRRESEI
TMEM16A inh: inhibitors of mouse TMEM16A calcium-activated chloride channel | Q8BHY3 | HEK293 TMEM16A/YFP iodide influx fluorescence, ionomycin | normalized B-score (activity score, 25-100; higher = stronger inhibition) at 10 µM | 310,000 compounds, 1.2% hits | AID 588511;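 active means ratio plate-corrected score three or more library SD toward inhibition, starting fluorescence score within five deviations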;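 further: score derived from kinetic fluorescence span divided by baseline fluorescence per well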
FID counter: counter-screen for HCV NS3 helicase inhibitors: DNA intercalator displacement; 290,000 compounds, 0.17% hits; DNA fluorescent intercalator displacement, fluorescence; inhibition, % at 7.9 µM; in the data active means inhibition above about 37%;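 further: 0% = vehicle and 100% = reference compound; higher means more ethidium bromide displaced from hairpin DNA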
SR-BI HDL uptake: mouse SR-BI HDL lipid transfer inhibition; Q61009; ldlA[mSR-BI] CHO cells, DiI-HDL uptake fluorescence, 3 h; inhibition, % at 12.5 µM; 320,000 compounds, 0.96% hits;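 active means mean replicate inhibition of at least 70% and a set share of replicates each scoring 70 or more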;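 further: 0% = median of neutral control wells and 100% = median of positive control wells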
SR-BI uptake up: activators of SR-BI mediated HDL lipid uptake; CHO ldlA[mSR-BI] cells, DiI-HDL uptake fluorescence, 3 h; 100 = double the neutral-control signal; activation, % at 12.5 µM; 320,000 compounds, 0.096% hits;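 active means mean replicate activation of at least 60% and every replicate at or above 60%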;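 further: 0% = median plate neutral-control signal and 100% = twice that signal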
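Material – SR-BI-overexpressing, LDLR-lacking CHO cells · Medium – BSA-supplemented, HEPES-buffered Ham's F12, pH 7.4 · Doses – single concentration · Times – compound with DiI-HDL co-incubation, 3 h at 37 °C · Measured by – bottom-read fluorescence, 550/595 nm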
TMEM16A reconf: reconfirmed blocker of mouse TMEM16A calcium-activated chloride channel | HEK293 TMEM16A/YFP-H148Q, iodide quench fluorescence; ionomycin added to raise cell calcium | shares compounds with TMEM16A inh | 2,300 compounds, 39% hits | inhibition, % at 10 µM;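 active means mean duplicate percent inhibition, scaled so buffer wells are 0 and the reference blocker 100, over three buffer SD above buffer mean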
HEK293 Ca mobil: calcium mobilization counter-screen hit for TMEM16A inhibitor series. AID 652231. TMEM16A/YFP HEK293, Fluo4 calcium mobilization. 2,300 compounds, 2% hits. shares compounds with TMEM16A inh. calcium response (% of ionomycin), % at 10 µM;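 active means duplicate-averaged calcium signal over 20% of the ionomycin maximum, relative to buffer baseline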;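 further: each well's signal is peak minus trough fluorescence divided by its pre-addition baseline; 0% = buffer wells and 100% = ionomycin wells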
Parental YFP cnt: acts in parental YFP-HEK293 cells lacking TMEM16A, counter-screen. AID 652233. shares compounds with TMEM16A inh. 2,300 tested, under 10 active. iodide YFP quench, ionomycin. YFP ratio F(max-min)/F0 at 10 µM;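 active means yellow fluorescent protein signal ratio exceeding the buffer control mean by over 5 SD of those controls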;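 further: ratio is mean of duplicate wells from kinetic YFP trace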
ClC-1 rat inh: selectivity of TMEM16A inhibitors: inhibition of rat ClC-1 chloride channel; ratio percent, % at 10 µM; CHO ClC-1-YFP, iodide influx fluorescence quench; iodide control reads 0, buffer control 100; AID 652236; 2,300 tested, under 10 active; shares compounds with TMEM16A inh;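 active means duplicate-mean ratio percent above the mean of iodide-only control wells, which defines zero, plus 5 of their SD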;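 further: higher percent means stronger block of ClC-1 iodide influx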
An asterisk follows results filed as active. Hits are enriched below; roughly 3% of the tested compounds scored in any of these assays.

How did COC(=O)c1cc(C)c(C)cc1NC1OC(CO)C(O)C1O (stereo unspecified) do in these assays?
ANO1 activ: inactive; SR-BI HDL uptake: -1; SR-BI uptake up: 1

Results for COc1ccc(C=C(c2nc3ccccc3s2)c2nc3ccccc3s2)cc1O ?
ANO1 activ: inactive; Kir21 inh: 1.1; TMEM16A inh: inactive; FID counter: -21; SR-BI HDL uptake: 70; SR-BI uptake up: -70

Results for CC(C)(C)Nc1nc(-c2ccc3c(c2)CCN3C(=O)C2CC2)cs1 ?
ANO1 activ: inactive; Kir21 inh: 0.17; TMEM16A inh: inactive; FID counter: -31

What do the screens show for `COc1ccccc1NC(=O)COc1ccc(/C=N/NC(=O)CSCc2ccc(Cl)cc2)cc1`?
ANO1 activ: inactive; Kir21 inh: -0.75; TMEM16A inh: 100*; FID counter: -5; SR-BI HDL uptake: 41; SR-BI uptake up: -41; TMEM16A reconf: 18%*; HEK293 Ca mobil: inactive; Parental YFP cnt: -1.1; ClC-1 rat inh: 4

How did CCNS(=O)(=O)c1ccc(NC(=O)Nc2cc(C)ccc2OC)cc1 do in these assays?
ANO1 activ: inactive; Kir21 inh: 2.4; TMEM16A inh: 25*; FID counter: -12; SR-BI HDL uptake: 3; SR-BI uptake up: -3; TMEM16A reconf: inactive; HEK293 Ca mobil: inactive; Parental YFP cnt: -1.1; ClC-1 rat inh: -6

What do the screens show for `CCOc1ccc(NC(=O)CNC(=O)c2nn(-c3ccc(OC)c(OC)c3)c(=O)c3ccccc23)cc1`?
ANO1 activ: inactive; Kir21 inh: 0.03; TMEM16A inh: inactive; FID counter: -33; SR-BI HDL uptake: -34; SR-BI uptake up: 34

How did COc1ccc(/C=N/NC(=O)Cc2csc(Nc3cccc(C(F)(F)F)c3)n2)c(OC)c1 do in these assays?
ANO1 activ: inactive; Kir21 inh: -0.26; TMEM16A inh: inactive; FID counter: -11; SR-BI HDL uptake: inconclusive; SR-BI uptake up: -71

Results for CCOC(=O)c1c(NC(=O)c2ccco2)sc2c1CCCCC2 ?
ANO1 activ: inactive; Kir21 inh: 0.19; TMEM16A inh: inactive; FID counter: -1

How did Cc1ccc(-c2noc(C3CCCN(C(=O)c4c(F)cccc4F)C3)n2)cc1 (stereo unspecified) do in these assays?
Kir21 inh: -1.2; TMEM16A inh: inactive; FID counter: -16; SR-BI HDL uptake: 7; SR-BI uptake up: -7

How did Cc1onc(-c2ccccc2Cl)c1C(=O)Nc1sc2c(c1C#N)CCC2 do in these assays?
ANO1 activ: inactive; Kir21 inh: -0.74; TMEM16A inh: inactive; FID counter: -13; SR-BI HDL uptake: 38; SR-BI uptake up: -38

What do the screens show for `COc1ccc(S(=O)(=O)Nc2c(C(=O)O)[nH]c3ccccc23)cc1`?
ANO1 activ: inactive; Kir21 inh: 0.58; TMEM16A inh: inactive; FID counter: -30; SR-BI HDL uptake: 0; SR-BI uptake up: 0

What do the screens show for `COc1cc(OC)c(NC(=S)NCc2ccccc2)cc1Cl`?
ANO1 activ: inactive; Kir21 inh: 0.58; TMEM16A inh: inactive; FID counter: -1; SR-BI HDL uptake: 4; SR-BI uptake up: -4

How did CC(C)Cn1c(N)c(C(=O)COC(=O)c2cc(C3CC3)nc3ccccc23)c(=O)n(C)c1=O do in these assays?
TMEM16A inh: 25*; FID counter: -17; TMEM16A reconf: inactive; HEK293 Ca mobil: inactive; Parental YFP cnt: -1.1; ClC-1 rat inh: -11

Results for CCN(CC(=O)Nc1ccccc1C(F)(F)F)C(=O)c1cc(S(=O)(=O)N2CCCCCC2)ccc1OC ?
ANO1 activ: inactive; Kir21 inh: -1.5; TMEM16A inh: inactive; SR-BI HDL uptake: 0; SR-BI uptake up: 0

Results for CC(C)c1ccc(/C=C/C(=O)Nc2ccc(CN3CCOCC3)cc2)cc1 ?
ANO1 activ: inactive; Kir21 inh: 2.8; TMEM16A inh: 100*; FID counter: 21; TMEM16A reconf: 26%*; HEK293 Ca mobil: inactive; Parental YFP cnt: -1.1; ClC-1 rat inh: 6

Results for CC(=O)/C(C#N)=C1\NC(=O)C(Cc2cc(Cl)ccc2Cl)S1 (stereo unspecified) ?
ANO1 activ: inactive; Kir21 inh: 1.3; TMEM16A inh: 100*; FID counter: -24; SR-BI HDL uptake: 7; SR-BI uptake up: -7; TMEM16A reconf: 46%*; HEK293 Ca mobil: inactive; Parental YFP cnt: -1.1; ClC-1 rat inh: -12

Results for CCCCSc1nnc(-c2ccccc2)c2ccccc12 ?
ANO1 activ: inactive; Kir21 inh: -1.1; TMEM16A inh: 100*; FID counter: -6; SR-BI HDL uptake: 74*; SR-BI uptake up: -74; TMEM16A reconf: inactive; HEK293 Ca mobil: inactive; Parental YFP cnt: -1.1; ClC-1 rat inh: -8

What do the screens show for `Nc1nn(S(=O)(=O)c2cccc3nsnc23)cc1-c1ccc(Br)cc1`?
ANO1 activ: inactive; Kir21 inh: 0.48; TMEM16A inh: 25*; FID counter: 8; SR-BI HDL uptake: 16; SR-BI uptake up: -16; TMEM16A reconf: inactive; HEK293 Ca mobil: inactive; Parental YFP cnt: -1; ClC-1 rat inh: 2

What do the screens show for `Cc1cccc2sc(NNC(=O)c3ccc(S(=O)(=O)N4CC(C)CC(C)C4)cc3)nc12` (stereo unspecified)?
ANO1 activ: inactive; Kir21 inh: 1.3; TMEM16A inh: 25*; FID counter: -16; SR-BI HDL uptake: 131*; SR-BI uptake up: -131; TMEM16A reconf: 26%*; HEK293 Ca mobil: inactive; Parental YFP cnt: -0.97; ClC-1 rat inh: -9
